# Source: ChEMBL document CHEMBL1649558, “Antiviral activity of chloroquine against human coronavirus OC43 infection in newborn mice” (Antimicrob Agents Chemother, 2009)
# Assays:
# Human coronavirus OC43 [1] = assay: Antiviral activity against Human coronavirus OC43 infected in new born C57BL/6 mouse assessed as survival rate at 15 mg/kg, sc transfered via placenta after administration to pregnant mouse; type: functional; conditions: Betacoronavirus 1, sc, route subcutaneous
# [2] = Selectivity index, ratio of CC50 for human HRT18 cells to EC50 for Human coronavirus OC43 infected in human HRT18 cells; type: toxicity, cell-based; conditions: read-out: Ratio CC50/EC50
# In short: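 Index = CC50/EC50. For the EC50, HRT-18 cells were seeded at 6 × 10⁴ per well and grown 4 days. They were then infected with 1 × 10⁶ OC43 copies/ml in 2% serum MEM with 0.032–500 μM compound for 4 days at 37°C. Supernatant RNA was measured by qRT-PCR against a cRNA standard curve. The CC50 came from the MTS viability assay at 4 days.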
# Human coronavirus OC43 [3] = assay: Antiviral activity against Human coronavirus OC43 infected in new born C57BL/6 mouse assessed as survival rate at 5 mg/kg, sc transfered via placenta after administration to pregnant mouse; type: functional; conditions: Betacoronavirus 1, sc, route subcutaneous
# In short: (§1)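 Pregnant C57BL/6 dams were given chloroquine subcutaneously (200 μl; 1, 5 or 15 mg/kg) prepartum or postpartum; controls were untreated. Five-day-old pups were inoculated intracerebrally with 1 × 10³ HCoV-OC43 copies in 10 μl. Mortality was monitored daily, and survivors were followed for 60 days. Survival is surviving pups over total pups; curves were compared by log-rank test.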
# Human coronavirus OC43 [4] = assay: Antiviral activity against Human coronavirus OC43 infected in pregnant C57BL/6 mouse assessed as survival rate at 1 mg/kg, sc administered postpartum; type: functional; conditions: Betacoronavirus 1, sc, route subcutaneous; in short: as §1
# Human coronavirus OC43 [5] = assay: Antiviral activity against Human coronavirus OC43 infected in new born C57BL/6 mouse assessed as survival rate at 1 mg/kg, sc transfered via placenta after administration to pregnant mouse; type: functional; conditions: Betacoronavirus 1, sc, route subcutaneous; in short: as §1
# Human coronavirus OC43 [6] = assay: Antiviral activity against Human coronavirus OC43 infected in new born C57BL/6 mouse assessed as survival rate at 5 mg/kg, sc transfered via maternal milk after administration to pregnant mouse; type: functional; conditions: Betacoronavirus 1, sc, route subcutaneous; in short: as §1
# Human coronavirus OC43 [7] = assay: Antiviral activity against Human coronavirus OC43 infected in pregnant C57BL/6 mouse assessed as survival rate at 5 mg/kg, sc administered prepartum; type: functional; conditions: Betacoronavirus 1, sc, route subcutaneous; in short: as §1
# Human coronavirus OC43 [8] = assay: Antiviral activity against Human coronavirus OC43 infected in pregnant C57BL/6 mouse assessed as survival rate at 15 mg/kg, sc administered postpartum; type: functional; conditions: Betacoronavirus 1, sc, route subcutaneous; in short: as §1
# Human coronavirus OC43 [9] = assay: Antiviral activity against Human coronavirus OC43 infected in new born C57BL/6 mouse assessed as survival rate at 15 mg/kg, sc transfered via maternal milk after administration to pregnant mouse; type: functional; conditions: Betacoronavirus 1, sc, route subcutaneous
# Human coronavirus OC43 [10] = assay: Antiviral activity against Human coronavirus OC43 infected in pregnant C57BL/6 mouse assessed as survival rate at 1 mg/kg, sc administered prepartum; type: functional; conditions: Betacoronavirus 1, sc, route subcutaneous; in short: as §1
# Human coronavirus OC43 [11] = assay: Antiviral activity against Human coronavirus OC43 infected in pregnant C57BL/6 mouse assessed as survival rate at 15 mg/kg, sc administered prepartum; type: functional; conditions: Betacoronavirus 1, sc, route subcutaneous; in short: as §1
# Human coronavirus OC43 [12] = assay: Antiviral activity against Human coronavirus OC43 infected in pregnant C57BL/6 mouse assessed as survival rate at 5 mg/kg, sc administered postpartum; type: functional; conditions: Betacoronavirus 1, sc, route subcutaneous; in short: as §1
# Human coronavirus OC43 [13] = assay: Antiviral activity against Human coronavirus OC43 infected in new born C57BL/6 mouse assessed as survival rate at 1 mg/kg, sc transfered via maternal milk after administration to pregnant mouse; type: functional; conditions: Betacoronavirus 1, sc, route subcutaneous; in short: as §1
# Human coronavirus OC43 [14] = assay: Antiviral activity against Human coronavirus OC43 infected in human HRT18 cells assessed as decrease in viral load at 10 uM treated at the time of infection measured after 28 hrs by qRT-PCR analysis relative to control; type: functional
# In short: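 Subconfluent HRT-18 monolayers were infected with 4 × 10⁷ HCoV-OC43 genome equivalents/ml, adsorbed 30 min, and washed five times with MEM. Chloroquine (10 μM) was added at infection or at later time points. Supernatant viral RNA was quantified by qRT-PCR at 28 h postinfection. Two independent experiments in duplicate; mean ± SEM.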
# Human coronavirus OC43 [15] = assay: Antiviral activity against Human coronavirus OC43 infected in human HRT18 cells after 4 days by qRT-PCR analysis; type: functional, cell-based; conditions: Betacoronavirus 1, HRT-18, 96 h
# In short: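 HRT-18 cells were seeded and grown 4 days, then infected with 1 × 10⁶ HCoV-OC43 copies/ml in MEM with 2% FCS, with chloroquine at 0.032–500 μM. After 4 days at 37°C in 5% CO₂, viral RNA in the supernatant was quantified by qRT-PCR against a cRNA standard curve. EC50 is the concentration halving the viral RNA increase relative to untreated infected cells.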
# [16] = Cytotoxicity against human HRT18 cells after 4 days by MTS assay; type: cell-based, HRT-18
# In short: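 HRT-18 cells grown in MEM with 10% fetal calf serum, 1% L-glutamine and 1.4% sodium bicarbonate were exposed to a range of compound concentrations for 4 days at 37°C, 5% CO₂. Viable cells were quantified by MTS reduction to formazan, read at 492 nm. CC50 is the concentration reducing viability by 50%.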
compound,measurement,setting,value
CCN(CC)CCCC(C)Nc1ccnc2cc(Cl)ccc12.O=P(O)(O)O.O=P(O)(O)O (stereo unspecified) [CHLOROQUINE PHOSPHATE],survival at 15 mg/kg,Human coronavirus OC43 [1],100%
same,selectivity ratio,[2],1370
same,survival at 5 mg/kg,Human coronavirus OC43 [3],92.9%
same,survival at 1 mg/kg,Human coronavirus OC43 [4],0%
same,survival at 1 mg/kg,Human coronavirus OC43 [5],33.3%
same,survival at 5 mg/kg,Human coronavirus OC43 [6],83.3%
same,survival at 5 mg/kg,Human coronavirus OC43 [7],92.9%
same,survival at 15 mg/kg,Human coronavirus OC43 [8],97.4%
same,survival at 15 mg/kg,Human coronavirus OC43 [9],97.4%
same,survival at 1 mg/kg,Human coronavirus OC43 [10],33.3%
same,survival at 15 mg/kg,Human coronavirus OC43 [11],100%
same,survival at 5 mg/kg,Human coronavirus OC43 [12],83.3%
same,survival at 1 mg/kg,Human coronavirus OC43 [13],0%
same,fold change (FC),Human coronavirus OC43 [14],100
same,EC50,Human coronavirus OC43 [15],0.306 µM
same,CC50 at 96 h,[16],419 µM
